Experimental data published in the M2OR odorant receptor database.
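Also: active if original authors judged signal statistically different from baseline.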

Each compound was assayed against T1, OR2M3 (Homo sapiens) (UniProt Q8NG83). Details: stereoisomer not certain.
T1 sequence (whole entry): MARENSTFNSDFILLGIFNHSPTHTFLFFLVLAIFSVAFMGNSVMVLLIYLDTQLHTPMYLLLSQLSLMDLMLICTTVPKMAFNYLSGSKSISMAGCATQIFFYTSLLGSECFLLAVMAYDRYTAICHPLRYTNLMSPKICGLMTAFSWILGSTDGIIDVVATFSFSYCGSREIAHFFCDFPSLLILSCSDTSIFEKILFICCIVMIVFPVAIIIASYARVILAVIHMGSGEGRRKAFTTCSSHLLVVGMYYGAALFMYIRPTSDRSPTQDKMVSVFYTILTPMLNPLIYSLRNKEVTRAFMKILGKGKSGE
Method in brief: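 Transient luciferase assays in mammalian cell lines were common, though methods varied by source. The values come from published papers and their supplementary material, with extra details from the original authors when needed. Responsive refers to a measured signal the original authors judged statistically different from baseline, and non-responsive (inactive) to the remainder.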
In the case of `CCCCCC=O`, the “odorant receptor agonist call” value is reported as “inactive”. `CCCCC=CC=O` was tested, and the “odorant receptor agonist call” value was “inactive”. In the case of `COC(=O)C(C)C`, the “odorant receptor agonist call” value is reported as “inactive”. With `CC(C)c1ccc(C=O)cc1` the “odorant receptor agonist call” value was “inactive”. In the case of `CCOC(=O)CCSC`, the “odorant receptor agonist call” value is reported as “inactive”. With `COc1nccnc1C(C)C` the “odorant receptor agonist call” value was “inactive”. For `CCCCCCCC(C)=O`, the “odorant receptor agonist call” value was “inactive”. For `CCCCCC(=O)OCC`, the “odorant receptor agonist call” value was “inactive”. In the case of `CC(C)=CC1CC(C)CCO1` (configuration not stated), the “odorant receptor agonist call” value is reported as “inactive”. In the case of `Cc1ccc(O)cc1`, the “odorant receptor agonist call” value is reported as “inactive”. For `CCOC(=O)c1ccccc1`, the “odorant receptor agonist call” value was “inactive”. In the case of `OCC=Cc1ccccc1`, the “odorant receptor agonist call” value is reported as “inactive”. In the case of `CCCCCCCC1CCCC(=O)O1` (configuration not stated), the “odorant receptor agonist call” value is reported as “inactive”. With `CCCCCc1ccccn1` the “odorant receptor agonist call” value was “inactive”. In the case of `COc1ccc(C)cc1O`, the “odorant receptor agonist call” value is reported as “inactive”. In the case of `CCC=CCCOC(C)=O`, the “odorant receptor agonist call” value is reported as “inactive”. For `CC(=O)C1=NCCS1`, the “odorant receptor agonist call” value was “inactive”. In the case of `Cc1c[nH]c2ccccc12`, the “odorant receptor agonist call” value is reported as “inactive”. In the case of `CC(=O)CC(C)(C)S`, the “odorant receptor agonist call” value is reported as “inactive”. For `CCC(C)c1nccnc1OC` (configuration not stated), the “odorant receptor agonist call” value was “inactive”. For `CCCCCC=CC=CC=O`, the “odorant receptor agonist call” value was “inactive”. With `CCCC(S)C(C)CO` (configuration not stated) the “odorant receptor agonist call” value was “active”. In the case of `CC(=O)C=CC1=C(C)CCCC1(C)C`, the “odorant receptor agonist call” value is reported as “inactive”. With `CCCCCCCC1CCC(=O)O1` (configuration not stated) the “odorant receptor agonist call” value was “inactive”. With `CCCCCC1CCCC(=O)O1` (configuration not stated) the “odorant receptor agonist call” value was “inactive”. For `CC1=CCC(C(C)(C)S)CC1` (configuration not stated), the “odorant receptor agonist call” value was “inactive”. With `CSC` the “odorant receptor agonist call” value was “inactive”. In the case of `CCOC(=O)CC(C)C`, the “odorant receptor agonist call” value is reported as “inactive”. With `C=CC(=O)CCCCC` the “odorant receptor agonist call” value was “inactive”. `CSSc1ccoc1C` was tested, and the “odorant receptor agonist call” value was “inactive”. In the case of `CC=CC(=O)C1=C(C)CCCC1(C)C`, the “odorant receptor agonist call” value is reported as “inactive”. `CCCSSCCC` was tested, and the “odorant receptor agonist call” value was “inactive”. With `CCCSSSC` the “odorant receptor agonist call” value was “inactive”. In the case of `CCCCCCC=CC=O`, the “odorant receptor agonist call” value is reported as “inactive”. `SCc1cccs1` was tested, and the “odorant receptor agonist call” value was “inactive”. In the case of `C=C(C)c1ccc(C)cc1`, the “odorant receptor agonist call” value is reported as “inactive”. In the case of `CCCCCC(C)O` (configuration not stated), the “odorant receptor agonist call” value is reported as “inactive”.
